A short description of series [1]: Drug transport in human Caco2 cells assessed as basolateral excretion of compound treated with genistein at 2 uM after 4 hrs by UPLC-MS/MS analysis in presence of BCRP inhibitor Ko143. In kind it is ADME, cell-based. The following applies: caco-2, 4 h. The procedure, abridged:
(§1)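 Caco-2 TC7 monolayers on 3 μm polycarbonate inserts, used 19–22 days post-seeding (TEER ≥460 Ω/cm2). Genistein 2 or 10 μM in HBSS pH 7.4 applied apically, ±5 μM Ko143 apically; sampling both sides at 0–4 h hourly with replacement, triplicate. Genistein and four conjugates plus intracellular amounts at 4 h by UPLC-MS/MS; mass balance versus dose added.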
(Caco-2 cells form a polarised layer with tight junctions and transporters.)

Series [2] can be described thus: Drug transport in human Caco2 cells assessed as basolateral excretion of compound treated with genistein at 10 uM after 4 hrs by UPLC-MS/MS analysis in presence of BCRP inhibitor Ko143. In kind it is ADME, cell-based. The following applies: caco-2, 4 h. The procedure, abridged:
as §1

The test system of series [3] is Blood. Description: Stability in Wistar rat blood at 3 uM up to 4 hrs by UPLC-MS/MS analysis. In kind it is ADME, tissue-based. The method, boiled down: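 Genistein glucuronide mixture (G-7-G plus G-4′-G, 3 μM) with 3.8 μM genistein incubated in fresh rat whole blood, 37°C shaking water bath. Sampled at 0, 60, 120 and 240 min. Reaction stopped with acetonitrile containing daidzein internal standard. Genistein and conjugates quantified by UPLC-MS/MS using multiple reaction monitoring. n = 3.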

A short description of series [4]: Stability in potassium phosphate buffer at pH 7.4 up to 4 hrs. Conditions: pH 7.4, 4 h; call rule not given here. In kind it is physicochemical. The method, boiled down:
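Negative control run under the blood-incubation conditions but in 50 mM potassium phosphate buffer, pH 7.4, instead of blood. Genistein glucuronides (G-7-G plus G-4′-G, with aglycone) or sulfates (G-7-S plus G-4′-S, with aglycone) held at 37°C in a shaking water bath up to 4 h. Sampled at 0, 60, 120 and 240 min and read by UPLC-MS/MS.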

Molecules are shown by their SMILES.

With `O=c1c(-c2ccc(OS(=O)(=O)O)cc2)coc2cc(O)cc(O)c12`, the Drug transport entry in series [1] and in series [2] was “Active” each time. In addition, the Stability entry in series [3] and in series [4] was “Stable” each time.
As for `O=c1c(-c2ccc(O)cc2)coc2cc(OS(=O)(=O)O)cc(O)c12`, the Drug transport entry in series [1] and in series [2] was “Active” throughout. Also, the Stability entry in series [3] and in series [4] was “Stable” each time.

Values taken from ChEMBL document CHEMBL3526009, “Breast cancer resistance protein (ABCG2) determines distribution of genistein phase II metabolites: reevaluation of the roles of ABCG2 in the disposition of genistein” (Drug Metab Dispos, 2012).
